Measurements taken from PMC6885571 (International Journal of Nanomedicine, 2019).
Values after ≈ are worked out from the molar mass of the structure shown.

How the values were obtained:
nasal mucosa = assay: Test for nasal toxicity of NEs; type: in vivo, Wistar rats; conditions: rats, intranasal, 14 consecutive days; mucosa on days 1, 7, 14
Summary of the method: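 Male Wistar rats (200 g), four groups of three, dosed intranasally. Groups: saline (negative control), 1% sodium deoxycholate in 50 µL saline (positive control), or one of two nanoemulsions for 14 consecutive days. Nasal mucosa collected after sacrifice on days 1, 7 and 14, fixed 24 h in 10% buffered formalin, dehydrated in ethanol, cleared in xylene and paraffin-embedded. Sections stained with H&E and examined by light microscopy.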

[1] = Pharmacokinetic study after intranasal administration; type: in vivo, Wistar rats; conditions: rats
Summary of the method: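 Wistar rats (200±20 g) anaesthetised with 10% chloral hydrate received 50 µL of formulation through a PE 10 tube inserted 1 cm into the nostril. Orbital blood and tissues taken at 0.083–24 h (11 points). Plasma or tissue homogenate alkalised with 2 mol/L NaOH, extracted with 2 mL ethyl acetate, dried under nitrogen, redissolved in methanol and assayed by HPLC. Parameters calculated by software; mean±SD, n=6.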

[2] = In vitro drug release, dialysis bag in phosphate buffer pH 6.8; type: physicochemical; conditions: at 24 h; phosphate buffer pH 6.8, 37 °C
Summary of the method: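 Dialysis bag (12–14 kDa cut-off), pre-soaked overnight in medium, held 1 mL of freshly prepared nanoemulsion (5 mg/mL drug). Bag placed in 100 mL phosphate buffer pH 6.8 at 37 °C, shaken at 50 rpm. At set times 4 mL was withdrawn and replaced with fresh medium. HupA measured by HPLC (C18, methanol–water 43:57, 308 nm), plotted as cumulative % released versus time. Drug suspension run under the same sink conditions.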

hCMEC/D3 cells = assay: Cellular uptake and transporter/endocytosis inhibition assay; type: cell-based, human; conditions: 30 min pre-incubation with inhibitor
Summary of the method: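 hCMEC/D3 cells grown to 90% confluence, then pre-incubated 30 min at 37 °C, 5% CO2 with one inhibitor: verapamil 10 µM, MK571 10 µM, ko143 1 µM, […], aprotinin 200 µg/mL, colchicine 2.5 µM or […]. Nanoemulsion or HupA solution added for 1 h. Cells washed with ice-cold PBS, lysed in 1% Triton X-100, dichloromethane-extracted and analysed by HPLC; mean±SD, n=3.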

[3] = Saturation solubility of HupA in oils, surfactants and co-surfactants; type: physicochemical; conditions: thermodynamic from solid
Summary of the method: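 Excess HupA added to 0.2 mL vehicle, vortexed 10 min, then kept 24 h at 37±0.5 °C in a shaking water bath. Mixture centrifuged at 6000 rpm for 10 min and supernatant filtered (0.45 µm). 0.1 mL diluted in methanol and dissolved drug quantified by HPLC.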

C[C@H](CCC(=O)[O-])[C@H]1CC[C@H]2[C@@H]3CC[C@@H]4C[C@H](O)CC[C@]4(C)[C@H]3C[C@H](O)[C@]12C.[Na+] [1% deoxycholic acid sodium solution, deoxycholic acid sodium]
nasal mucosa toxicity (histology) (nasal mucosa): extensive damage to the nasal mucosa

C/C=C1\[C@H]2C=C(C)C[C@]1(N)c1ccc(=O)[nH]c1C2 [HupA Solution]
AUC(0-t) ([1]; brain): 21.507 ng·h/mL | AUC(0-∞) ([1]; brain): 23.765 ng·h/mL | Cmax ([1]; brain): 13.29 ng/mL | MRT(0-t) ([1]; brain): 1.255 h | MRT(0-∞) ([1]; brain): 1.674 h | T1/2 ([1]; brain): 1.173 h | Tmax ([1]; brain): 0.25 h | AUC(0-t) ([1]; plasma): 51.188 ng·h/mL | AUC(0-∞) ([1]; plasma): 51.378 ng·h/mL | Cmax ([1]; plasma): 56.95 ng/mL | MRT(0-t) ([1]; plasma): 1.153 h | MRT(0-∞) ([1]; plasma): 1.439 h | T1/2 ([1]; plasma): 0.769 h | Tmax ([1]; plasma): 0.25 h | drug released [2]: 63%

Aprotinin
effect of inhibitor on transport of HupA-NE across the cells (hCMEC/D3 cells; then HupA-NE 1 h): restricted transport | effect of inhibitor on Lf-HupA-NE transport (hCMEC/D3 cells; then Lf-HupA-NE 1 h): mildly reduced

C/C=C1\[C@H]2C=C(C)C[C@]1(N)c1ccc(=O)[nH]c1C2 [HupA, Huperzine A]
solubility at 24 h ([3]; Capryol90, 37 °C, oil or lipid): 38.33 ± 0.15 mg/mL (≈ 158 mM) | solubility at 24 h ([3]; Cremophor EL, 37 °C): 34.7 ± 0.09 mg/mL (≈ 143 mM) | solubility at 24 h ([3]; Grape seed oil, 37 °C, oil or lipid): 1.96 ± 0.01 mg/mL (≈ 8.09 mM) | solubility at 24 h ([3]; L.A.S, 37 °C): 34.96 ± 0.13 mg/mL (≈ 144 mM) | solubility at 24 h ([3]; LABRAFIL M 1944 CS, 37 °C, oil or lipid): 19.7 ± 0.24 mg/mL (≈ 81.3 mM) | solubility at 24 h ([3]; Labrasol, 37 °C): 102.2 ± 0.65 mg/mL (≈ 422 mM) | solubility at 24 h ([3]; PEG400, 37 °C, organic solvent or mixture): 98.41 ± 0.35 mg/mL (≈ 406 mM) | solubility at 24 h ([3]; Plurol Oleique CC 497, 37 °C): 15.5 ± 0.31 mg/mL (≈ 64 mM) | solubility at 24 h ([3]; Propanediol, 37 °C, organic solvent or mixture): 65.3 ± 0.91 mg/mL (≈ 270 mM) | solubility at 24 h ([3]; Soybean oil, 37 °C, oil or lipid): 2.73 ± 0.07 mg/mL (≈ 11.3 mM) | solubility at 24 h ([3]; Span 80, 37 °C): 13.35 ± 0.12 mg/mL (≈ 55.1 mM) | solubility at 24 h ([3]; Tween 80, 37 °C): 21 ± 0.45 mg/mL (≈ 86.8 mM) | solubility at 24 h ([3]; isopropyl myristate (IPM), 37 °C, oil or lipid): 2.43 ± 0.01 mg/mL (≈ 10 mM)
